In one data set the test system is Gnaq. Put plainly: 2% DSS colitis in Gnaq cKO mice, overall. Format: in vivo, mouse. The note with it: Gnaq cKO (gut epithelial) mice, vs AAV control mice. Summed up: (§1)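 Male Arrb2fl/fl or Gnaqfl/fl mice (7–8 weeks) were fasted overnight, anaesthetised, and given 100 μL AAV8-Vil-cre or AAV8-Vil-null (1E+11 vg/mL) by catheter 4 cm into the colon. One week later they received 2% DSS in drinking water for 7 days. Read-outs were body weight, DAI, colon length, H&E, serum IL-6/IL-1β ELISA, and colonic Il6/Tnf/Il1b/Tgfb1/Tjp1/Ocln mRNA.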

Data set [1] has as its system GALR1. Put plainly: NFAT-luc luciferase. The format is cell-based. To be noted: HEK293, GALR1, luciferase, 12 h. In short, it runs like this:
(§2)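 HEK293 cells were transfected (Lipofectamine) with empty pcDNA3.1 or GALR plasmid (2 μg) plus CRE, NFAT-RE or SRE luciferase reporter. After 36 h, medium was replaced with serum-free medium containing test peptide, diluted in DMEM from a 1 mM water stock, for 12 h. Luciferase was read 48 h post-transfection. Technical triplicate; mean ± SD; 37 °C, 5% CO2.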

Data set [2] has as its system GALR3. The data set can be described thus: SRE-luc luciferase. Format: cell-based. The note with it: HEK293, GALR3, luciferase, 12 h. In short, it runs like this:
as §2

The next data set concerns hGALR2. Put plainly: G protein pathway activation, HEK293 luciferase. Format: cell-based. The note with it: human GALR2, vs cGAL53. In short, it runs like this: as §2
The subject of data set [3] is GALR2. The data set can be described thus: SRE-luc luciferase. The format is cell-based. The note with it: HEK293, GALR2, luciferase, 12 h. Summed up: as §2
The subject of the next data set is mGALR2 mutants. Put plainly: Tango β-arrestin2 recruitment, binding-site mutants. Format: cell-based, mouse.
The test system of another data set is DSS-induced colitis. Put plainly: DSS-induced colitis in wild-type mice, overall therapeutic efficacy. To be noted: chicken and mouse colitis models, overall statement. The format is in vivo, mouse.
Another data set has as its system Caco2 cells. Put plainly: RT-qPCR cytokine expression, Caco2 cell inflammation model. To be noted: IL-1β + TNF-α. The format is cell-based, human. A general note: In qPCR the cycle at which signal appears reflects the starting amount.
A short description of data set [4]: Tolerability of peptide alone in healthy male mice, overall. Format: in vivo, mouse. The note with it: daily i.p. for six consecutive days. In short, it runs like this:
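Healthy male mice received daily i.p. test peptide for six consecutive days alongside a saline-injected control group. Body weight, water intake, food intake and colon length were recorded.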

Data set [5] concerns GALR1. The data set can be described thus: SRE-luc luciferase. The format is cell-based. To be noted: HEK293, GALR1, luciferase, 12 h. Summed up:
as §2

In data set [6] the test system is GALR3. The data set can be described thus: CRE-luc luciferase. The format is cell-based. To be noted: HEK293, GALR3, luciferase, 12 h. Summed up:
as §2

Data set [7] relates to GALR2. Put plainly: NFAT-luc luciferase. To be noted: HEK293, GALR2, luciferase, 12 h. Format: cell-based. In short, it runs like this:
as §2

For data set [8], the system named is DSS-induced intestinal inflammation. The format is in vivo, chicken. In short, it runs like this: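 Forty 21-day-old male yellow-feathered broilers were split into control, DSS and two peptide groups under 24 h light, with free food and water. DSS groups were gavaged with […] of 4% DSS daily from day 21 to 29. Treated birds got 100 μL of 50 μM peptide i.p. daily. TNF-α, IL-1β and IL-6 were measured by ELISA in jejunum/ileum homogenates (1:9 w/v ice-cold PBS, pH 7.4; 5000 × g, 10 min, 4 °C).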

A further data set concerns colon transcriptome. Put plainly: RNA-seq of colon tissue, DSS-induced colitis mice. The format is in vivo. The note with it: mouse colon. Summed up:
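Total RNA was extracted from mouse colon with Trizol, sequenced on BGIseq500 and mapped to the mouse genome. Data were analysed in R and reported as mean ± SEM.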

The subject of data set [9] is GALR1. Put plainly: CRE-luc luciferase. Format: cell-based. The note with it: HEK293, GALR1, luciferase, 12 h. Summed up: as §2
Another data set deals with mGALR2. The data set can be described thus: G protein pathway activation, HEK293 luciferase. Format: cell-based. To be noted: mouse GALR2, vs cGAL53. Summed up:
as §2

Data set [10] has as its system GALR2. Put plainly: CRE-luc luciferase. Format: cell-based. The note with it: HEK293, GALR2, luciferase, 12 h. In short, it runs like this: as §2
Data set [11] deals with GALR3. Put plainly: NFAT-luc luciferase. The format is cell-based. To be noted: HEK293, GALR3, luciferase, 12 h. In short, it runs like this:
as §2

In a further data set the test system is ARRB2. The data set can be described thus: 2% DSS colitis in Arrb2 cKO mice, overall. Format: in vivo, mouse. To be noted: Arrb2 cKO (gut epithelial) mice, vs AAV control mice. In short, it runs like this: as §1
Data set [12] relates to GALR2. The data set can be described thus: G protein versus β-arrestin2 signaling bias at GALR2. The format is cell-based.
Data set [13] deals with GALR1. To be noted: cited from earlier work.
The test system of a further data set is TNBS-induced colitis. The note with it: rat acute TNBS colitis; cited from earlier work.
The subject of data set [14] is GALR3. The note with it: cited from earlier work.
For data set [15], the system named is GALR2. To be noted: cited from earlier work.

“Also recorded” adds a separate entry of the source.

Data on 2 substances can be found in article PMC12749109 (Nature Communications, 2025).

Consider “GWTLNSAGYLLGPHAVDNHRSFNDKHGFT-NH2 [cGAL29]”, for which the “ability to alleviate weight loss, colon shortening, intestinal damage, inflammation” value in the data set with Gnaq is given as “significantly reduced”. The “Gq (NFAT-luc) activation” value is listed as “not GALR1” in the data set with GALR1 [1], “more robust activation; also recorded: can activate” in the data set with GALR2 [7] and “can activate” in the data set on GALR3 [11]. The “Gi (SRE-luc) activation” value was “can activate” in the data set with GALR3 [2], “can activate” in the data set on GALR2 [3] and “not GALR1” with GALR1 [5]. In addition, the “activation of G protein pathways” value with hGALR2 and in the data set with mGALR2 was “more strongly than cGAL53” each time. Further, in the data set with mGALR2 mutants, the “β-arrestin2 recruitment after mutation of predicted unique binding sites” value is “affected”. For the same substance, the “alleviation of colitis / intestinal inflammation, overall” value with DSS-induced colitis was “alleviated intestinal inflammation symptoms in mouse colitis induced by DSS and TNBS”. In the data set on Caco2 cells, the “concentration giving (similar) anti-inflammatory effect” value was determined as 10 µM. Moreover, the “expression of Il6, Il23 and Tgfb1 induced by IL-1β and TNF-α” value in the data set on Caco2 cells (RT-qPCR) was “reduced”. Further, the “body weight, water and food intake, colon length (tolerability)” value in data set [4] is “neither peptide affected body weight, water, and food intake, nor colon length, indicating good tolerability”. The “Gs (CRE-luc) activation” value was “can activate” with GALR3 [6], “not GALR1” in the data set with GALR1 [9] and “more robust activation; also recorded: can activate” in the data set on GALR2 [10]. Besides, in [8] (chicken, 4% DSS oral gavage, daily i.p. peptide), the “IBD-related symptoms in DSS-treated chickens” value was “ameliorated IBD-related symptoms in chickens, manifested as reductions of body weight loss, intestinal bleeding points and tissue damage”. Moreover, the “expression of colonic inflammatory factors induced by DSS” value in data set [8] (chickens) was “reduced the expression of colonic inflammatory factors”. In addition, the “DSS-changed pathways (KEGG)” value with colon transcriptome is “significantly modulated”. Moreover, the “expression levels of immune-related genes” value in the data set with colon transcriptome was “significantly reduced”. The “therapeutic effects (weight loss, colon shortening, intestinal damage, inflammation)” value with ARRB2 is “significantly diminished; also recorded: negated the therapeutic effects”. Also, the “bias at GALR2” value in the data set with GALR2 [12] is “G protein-”. Moreover, in the data set with GALR2 [12] (GALR2, overall statement), the “G protein activation / ARRB2 recruitment via GALR2” value is recorded as “stronger activation of G protein signaling pathways via GALR2”.
Turning to “galanin: biologically active neuropeptide of 29/30 amino acids, cited literature”, the affinity entry in the data set with GALR1 [13] is listed as “high affinity”; in the data set with GALR3 [14], “lower affinity”; in the data set on GALR2 [15], “high affinity”. Besides, in the data set on TNBS-induced colitis, the “severity of colonic damage and inflammatory responses” value is “decreases inflammatory responses; also recorded: reduce the severity of colonic damage and inflammatory responses”.
